Reference: PubChem BioAssay
Values without a mark were called inactive. Results filed as inconclusive are left out. The source made the active and inactive calls.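 The calls were made as follows, unless noted: active = cell viability at or below a set limit in both duplicate runs, the limit being the all-compound median minus 4 SD (cut at about 23% in these data, passing the limit was not always enough); inconclusive = no clear call, values can overlap the other calls; inactive = the rest.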

Legend:
[1] = S. cerevisiae growth inhibition in permissive medium (OD615), pilot counter-assay for S. cerevisiae lifespan shortening project, permissive growth control (AID 705;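 active = growth inhibition above 25% in both replicates, a cutoff set 3 SD above the mean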); conditions: OD615, 24 h, at 10 µM, stronger effect = higher value
Outline: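 System: engineered DeaD yeast; Medium: permissive raffinose/galactose medium; Compound dosing: 10 µM single dose, 0.25% DMSO; Incubation: 4 h cell pre-growth, 24 h exposure at 30 °C; Technique: OD at 615 nm; Evaluation: growth inhibition from lowered OD615 after 24 h.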

[2] = S. cerevisiae growth inhibition in restrictive medium, OD615, pilot screen, restrictive growth control, yeast lifespan reduction project (AID 706;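 active = growth inhibition above a set limit, 3 SD over mean compound inhibition, in both replicates, cut at about 43% in these data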;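 also: modified DeaD lifespan yeast strain shifted to restrictive glucose medium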); conditions: OD615, 48 h, at 10 µM, stronger effect = higher value
Outline: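 Material: modified S. cerevisiae; buffer or medium: CSMM-D glucose medium; doses: one concentration, 10 µM final, 0.25% DMSO; incubation: 48 h compound exposure at 30 °C; detection: optical density at 615 nm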

[3] = doxorubicin toxicity protection in MRP-1 cells – H69AR cells, CellTiter-Glo, duplicate, MRP-1 activator project, pilot screen (AID 807;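 active = viability increase at or above a cutoff of the median across tested compounds plus 3 SD, cut at about 8.5% in these data, passing the limit was not always enough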;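 also: compound pretreatment 18-22 h then 72 h combined with doxorubicin; 0% = doxorubicin alone and 100% = vehicle without doxorubicin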); conditions: H69AR viability with doxorubicin, CellTiter-Glo luminescence; at 10 µM; stronger effect = higher value
[4] = viability of HCT116 without oncogenic beta-catenin – human colon tumor cells, pilot screen (AID 823); conditions: HCT116 beta-catenin knockout viability, CellTiter-Glo, 60 h; at 10 µM; stronger effect = lower value;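 also: 0% = wells killed by 20 µM Hyamine and 100% = untreated DMSO cell wells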
[5] = RAM pathway blockade in budding yeast – dse1pr::URA3 reporter, 5-FOA selection, pilot screen (AID 869;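 active = inhibition over a set limit, the all-compound mean plus 3 SD, in both replicate runs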;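 also: 0% = DMSO wells with no growth and 100% = 10 µM 1-NA-PP1 with full growth; RAM network block rescues cells from 5-FOA so hits raise OD615 growth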); conditions: S. cerevisiae dse1pr::URA3 5-FOA growth, OD615, 2 d; at 10 µM; stronger effect = higher value; strain carries analog-sensitive mutant Cbk1 kinase
[6] = RAM signaling pathway blockade in yeast – S. cerevisiae, Pdr1DBD-CYC8 efflux-inhibited sensitized strain, primary screen (AID 1298;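 active = RAM network inhibition above 8.4% in each of two replicates, 3 SD over the compound average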;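 also: 0% = DMSO untreated cells without growth and 100% = 10 µM 1-NA-PP1 full growth; higher means more yeast growth rescued from 5-FOA killing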); conditions: S. cerevisiae cbk1-as DSE1-URA3 strain, 5-FOA growth OD615, 2 d; at 50 µM; stronger effect = higher value

Structure (SMILES)	growth inhibition [1]	growth inhibition [2]	viability increase [3]	viability [4]	inhibition [5]	RAM network inhibition [6]
O=C(CS(=O)(=O)c1c[nH]c2ccccc12)Nc1ccc2c(c1)OCCO2	-12.2%	-1.07%	-3.49%	95.7%	2.55%	1.93%
Cn1c(Cn2c(=O)sc3ccccc32)nnc1SCc1ccc(F)cc1	-7.12%	-5.41%	-4.85%	23.7% (active)	2.8%	16.2% (active)
CC1CCC(NC(=O)Cn2c(=O)[nH]c3ccsc3c2=O)CC1 (centres undefined)	-13.7%	-3.85%	1.29%	99.5%	2.09%	4.16%
Cc1ccc(S(=O)(=O)c2nc(-c3ccc(F)cc3)oc2SCC(N)=O)cc1	-20.8%	0.745%	-2.75%	100%	1.27%	1.2%
CCSc1nnc(NC(=O)C2CC=CCC2C(=O)O)s1 (centres undefined)	-17.7%	-7.56%	-0.57%	103%	0.665%	4%
COc1cc2c(cc1OC)C(C(=O)Nc1cccc(C)n1)C(c1cccnc1)N(C)C2=O (centres undefined)	8.34%	-5.33%	-3.94%	91.7%	0.58%	6.27%
N#Cc1c(N)nc2c(c1-c1ccc3c(c1)OCO3)CCCCCC2	-18%	-4.1%	-5.55%	84.8%	2.68%	6.96%
O=C(CN(CC(=O)N1CCOCC1)S(=O)(=O)c1ccc(Br)s1)N1CCOCC1	5.73%	-2.16%	-3.71%	98%	-0.32%	0.11%
CCOC(=O)N1CCC(NC(=O)C(Cc2ccccc2)NC(=O)C2CCCCC2)CC1 (centres undefined)	-1.7%	3.73%	-2.92%	100%	0.04%	6.59%
CC1Cc2ccccc2N1C(=O)CCS(=O)(=O)c1cccc2nonc12 (centres undefined)	8.09%	10.7%	-6.45%	85.7%	0.56%	3.48%
Cc1cc(Nc2nc3c(c(=O)n(C)c(=O)n3C)n2C)n(-c2ccc(Cl)cc2)n1	9.41%	3.67%	-3.74%	92.7%	3.25%	3.85%
COc1ccc2c(c1)SC1=NCCS(=O)(=O)N12	-7.75%	-10.4%	-2.86%	105%	0.315%	4.32%
Cc1ccc(Cn2c(Sc3nccc(C)n3)nc3c2c(=O)[nH]c(=O)n3C)cc1	-22.6%	2.41%	-2.6%	83.5%	2.89%	3.29%
O=C(CCCOc1ccccc1)Nc1nnc(C2CCCO2)s1 (centres undefined)	-23.6%	-3.93%	-2.89%	102%	3.7%	8.72%
COCCNC(=O)c1cn(C)c(=O)c2cc(OC)c(OC)cc12	-20.6%	-7.83%	-1.73%	95.5%	1.6%	7.53%
O=C(CNC(=O)Cn1ccc2ccccc2c1=O)NCCCN1CCN(c2cccc(Cl)c2)CC1	-15.3%	-5.33%	-5.42%	57.3%	1.63%	2.03%
O=C(NCc1cccs1)C1CCCN(S(=O)(=O)c2ccc3c(c2)OCO3)C1 (centres undefined)	-20.3%	-1.21%	-3.16%	90.8%	1.46%	3.17%
CC(=O)c1ccc(NC(=O)CSc2nnc(NC(=O)CN3CCOCC3)s2)cc1	8.22%	7.59%	-1.64%	102%	2.19%	0.62%
COc1ccc(N2CCN(CCNC(=O)c3ccc(NC(=O)C4CCCO4)cc3)CC2)cc1 (centres undefined)	-14%	-9.71%	-1.61%	99.8%	1.68%	7.42%
c1ccc(-n2ncc3c2ncn2c(C4CCCCC4)nnc32)cc1	-12.6%	-6.54%	0.09%	96.1%	1.33%	2.45%

Structure (SMILES)	growth inhibition [1]	growth inhibition [2]	viability increase [3]	viability [4]	inhibition [5]	RAM network inhibition [6]
Cc1ccccc1-c1ccc(Nc2ccc(N3CCOCC3)cc2)nn1	-3.44%	15.8%	-5.91%	81%	0.46%	2.5%
CN1CCc2c(sc3nc(SCC(=O)N4CCOCC4)nc(N)c23)C1	-4.38%	0.52%	-4.4%	95.1%	0.215%	5.05%
O=C(NCC1COc2ccccc2O1)c1ccc(NC(=O)C2CCCO2)cc1 (centres undefined)	-15.3%	3.32%	0.86%	99.7%	4.43%	8.99%
CCn1nc(CC(=O)Nc2ccc(-n3cnnn3)c(C)c2)c2ccccc2c1=O	-14.8%	-10.9%	-4.37%	90.3%	0.6%	5.97%
Cc1ccc(C(=O)N2CCN(C)CC2)cc1S(=O)(=O)N1CCCCC1	0.05%	-11.5%	-2.65%	90.1%	1.31%	0.57%
CCN(CC)CCOc1c(Br)ccc2c1sc1nc3n(c(=O)c12)CCC3	-1.77%	6.08%	-5.02%	30.4%	0.405%	5.14%
COc1cc2[nH]c(=O)n(CCC(=O)N3CCN(c4cccc(C)c4C)CC3)c(=O)c2cc1OC	2.25%	-5.83%	-5.18%	84.2%	0.615%	5.67%
Cc1ccc(-c2nc(=S)c3c(n2Cc2ccco2)CC(C)(C)OC3)cc1	-13.2%	2.99%	-2.16%	69.2%	-0.945%	3.44%
COc1cc(-c2nnn(CC#N)n2)ccc1OCc1ccccc1	-6.28%	9.63%	0.59%	94.5%	1.28%	1.51%
CCO/C=N/c1c(C#N)c(CC#N)nn1-c1ccccc1	-13.5%	2.31%	-1.36%	94.6%	2.31%	1.41%
COc1cc(C2/C(=C(\O)c3cc(C)ccc3C)C(=O)C(=O)N2CCN(C)C)ccc1O (centres undefined)	-21.2%	-6.28%	-1.94%	100%	1.94%	10.3%
CCOC(=O)N1CCC(NC(=O)C(NC(=O)C2CCCCC2)C(C)C)CC1 (centres undefined)	-6.95%	-2.83%	-1.25%	93%	2%	6.39%
COc1ccc(N2CCN(CCCNC(=O)CCCn3c(=O)[nH]c4ccsc4c3=O)CC2)cc1	-10.8%	-8.79%	-1.23%	94%	2.75%	9.35%
CSC(=NCCCN1CCOCC1)NS(=O)(=O)c1cccs1	-13.8%	-11.4%	-1.56%	95.6%	1.51%	1.45%
CSc1nnc(C2CCCN2)n1C (centres undefined)	-16.9%	-7.04%	-0.51%	90.9%	2.88%	-0.16%
CCCn1cc(S(=O)(=O)CC(=O)N2CCc3ccccc32)c2ccccc21	-14.9%	-8.48%	-5.64%	96.9%	4.21%	5.15%
O=C(O)CN1C(=O)Nc2ccc(Br)cc2C1c1ccccc1 (centres undefined)	0.155%	-8.88%	-2.28%	93.6%	-0.025%	0.79%
COc1cc(C2C(C(=O)c3ccco3)=C(O)C(=O)N2CCc2ccccc2)ccc1O (centres undefined)	-1.96%	-3.74%	-3.47%	95.8%	0.735%	-0.31%
O=C(CSc1oc(-c2ccc(F)cc2)nc1S(=O)(=O)c1ccccc1)NCC1CCCO1 (centres undefined)	-15.8%	4.17%	-5.58%	90.8%	2.46%	6.86%
